In ChEMBL document CHEMBL2375221, “Preparation and antimalarial activity of semisynthetic lycorenine derivatives” (Eur J Med Chem, 2013):

Test system: Plasmodium falciparum
Assay: Antimalarial activity against chloroquine-sensitive Plasmodium falciparum F-32 Tanzania infected in blood assessed as decrease in parasitaemia after 48 hrs
Type: functional, organism-based
In short: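 P. falciparum F-32 Tanzania (chloroquine-sensitive) grown in glucose-enriched RPMI 1640 with 10% human serum at 37 °C. After 24 h at 37 °C, the medium was replaced with fresh medium containing compound in DMSO at three concentrations (0.1, 1, 10). Incubation continued 48 h. On day three, a blood smear from each well was used to score parasitaemia versus control. IC50 was read graphically against concentration.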

SMILES	IC50
CN1CCC2=C[C@H](O)[C@H]3OC(=O)c4cc5c(cc4[C@@]3(O)[C@@H]21)OCO5	60.4 µM
CN1CC=C2C=C[C@H]3OC(=O)c4cc5c(cc4[C@H]3[C@@H]21)OCO5	94.1 µM
CN1CC[C@]2(Cl)C=C[C@H]3OC(=O)c4cc5c(cc4[C@H]3[C@H]12)OCO5	84 µM
CN1CCC2=C[C@H](O)[C@H]3OC(=O)c4cc(O)c(O)cc4[C@H]3[C@@H]21	9.9 µM
COc1cc2c(cc1OC)[C@@H]1[C@H](OC2=O)[C@@H](O)C=C2CCN(C)[C@H]21	84.5 µM
C[N+]1=CCC2=C[C@H](O)[C@H]3OC(=O)c4cc5c(cc4[C@H]3[C@@H]21)OCO5	> 100 µM
CN1CC[C@@H]2C[C@H](O)[C@H]3OC(=O)c4cc5c(cc4[C@H]3[C@@H]21)OCO5	78.8 µM
CN1CC[C@]2(Br)C[C@H](O)[C@H]3OC(=O)c4cc5c(cc4[C@H]3[C@H]12)OCO5	58.7 µM
C=Cc1cccc(-c2cc3c(cc2C(=O)O)OCO3)c1N(C)CC	86.1 µM
C=Cc1cccc(-c2cc3c(cc2C(=O)O)OCO3)c1N(C)CCCC	> 100 µM
C=Cc1cccc(-c2cc3c(cc2C(=O)O)OCO3)c1N(C)CCCCCCCCCCC	> 100 µM
C=Cc1cccc(-c2cc3c(cc2C(=O)OC)OCO3)c1N(C)CCCC	76.2 µM
CN1CCC2=C[C@H](O)[C@H]3OC(=O)c4cc5c(cc4[C@H]3[C@@H]21)OCO5	12.7 µM
CN1CCC2=CC(=O)[C@H]3OC(=O)c4cc5c(cc4[C@H]3[C@@H]21)OCO5 [2-OXOHIPPEASTRINE]	79.8 µM

Next, values leading:

IC50	SMILES
18.8 µM	CN1CCC2=C[C@H](O)[C@H]3NC(=O)c4cc5c(cc4[C@H]3[C@@H]21)OCO5
58.8 µM	CC(=O)O[C@H]1C=C2CCN(C)[C@H]2[C@@H]2c3cc4c(cc3C(=O)O[C@@H]21)OCO4
49.8 µM	CN1CCC2=C[C@H](OC(=O)c3cccnc3)[C@H]3OC(=O)c4cc5c(cc4[C@H]3[C@@H]21)OCO5
42.2 µM	CN1CCC2=C[C@H](OC(=O)c3ccc(Br)cc3)[C@H]3OC(=O)c4cc5c(cc4[C@H]3[C@@H]21)OCO5
57.1 µM	CC(C)C(=O)O[C@H]1C=C2CCN(C)[C@H]2[C@@H]2c3cc4c(cc3C(=O)O[C@@H]21)OCO4
7.4 µM	COC(=O)c1cc(C(=O)OC)cc(C(=O)O[C@H]2C=C3CCN(C)[C@H]3[C@@H]3c4cc5c(cc4C(=O)O[C@@H]32)OCO5)c1
55.4 µM	C=CCCC(=O)O[C@H]1C=C2CCN(C)[C@H]2[C@@H]2c3cc4c(cc3C(=O)O[C@@H]21)OCO4
61.8 µM	CCOC(=O)O[C@H]1C=C2CCN(C)[C@H]2[C@@H]2c3cc4c(cc3C(=O)O[C@@H]21)OCO4
49.4 µM	C=Cc1ccc(C(=O)O[C@H]2C=C3CCN(C)[C@H]3[C@@H]3c4cc5c(cc4C(=O)O[C@@H]32)OCO5)cc1
87.6 µM	C[N+]1([O-])CCC2=C[C@H](O)[C@H]3OC(=O)c4cc5c(cc4[C@H]3[C@@H]21)OCO5 (stereo partly drawn)
70.4 µM	COC(=O)c1cc2c(cc1-c1cc(OC(C)=O)cc3c1N(C)CC3)OCO2
58.3 µM	CN1CC[C@]2(O)[C@H](Br)[C@H](O)[C@H]3OC(=O)c4cc5c(cc4[C@H]3[C@H]12)OCO5
68.7 µM	CN1CC[C@@]2(O)[C@@H]1[C@@H]1c3cc4c(cc3C(=O)O[C@@H]1[C@@H](O)[C@@H]2O)OCO4
67.5 µM	C=Cc1cccc(-c2cc3c(cc2C(=O)O)OCO3)c1N(C)C
67.6 µM	C=Cc1cccc(-c2cc3c(cc2C(=O)OC)OCO3)c1N(C)C
1.3 µM	CN1CCC2=C[C@H](OC(=O)c3cccc(C(=O)O[C@H]4C=C5CCN(C)[C@H]5[C@@H]5c6cc7c(cc6C(=O)O[C@@H]54)OCO7)c3)[C@H]3OC(=O)c4cc5c(cc4[C@H]3[C@@H]21)OCO5
3.9 µM	CN1CCC2=C[C@H](OC(=O)c3cccc(C(=O)O[C@H]4C=C5CCN(C)[C@H]5[C@@H]5c6cc7c(cc6C(=O)O[C@@H]54)OCO7)n3)[C@H]3OC(=O)c4cc5c(cc4[C@H]3[C@@H]21)OCO5
1.3 µM	CN1CCC2=C[C@H](OC(=O)c3ccc(C(=O)O[C@H]4C=C5CCN(C)[C@H]5[C@@H]5c6cc7c(cc6C(=O)O[C@@H]54)OCO7)cc3)[C@H]3OC(=O)c4cc5c(cc4[C@H]3[C@@H]21)OCO5
4 µM	CN1CCC2=C[C@H](OC(=O)CCCCC(=O)O[C@H]3C=C4CCN(C)[C@H]4[C@@H]4c5cc6c(cc5C(=O)O[C@@H]43)OCO6)[C@H]3OC(=O)c4cc5c(cc4[C@H]3[C@@H]21)OCO5
